Here are results for 5 molecules from article PMC9870020 (Tissue Barriers, 2022).

For data set [1] the following is noted: 2 mM; cited from earlier work.
For data set [2], the system named is Caco-2 epithelial cell layers. Description: Permeability of fluorescent markers. The settings on record: Caco-2 layers. It is filed as cell-based. The essentials: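 Caco-2 cells (passage 35–39) were grown 21 days on collagen-coated 0.33 cm2 inserts (0.4 µm pores) and equilibrated 30 min in warm HBSS. Test compound with FD-4 (0.25 mM) or other marker in HBSS was applied apically. Basolateral fluorescence (ex 485/em 520 nm) was read over 180 min against a calibration curve to give Papp. TEER was measured before and after. Triplicates, mean ± S.D.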

The next data set relates to epithelial cells. The following applies: cited from earlier work.
Data set [3] concerns nasal epithelial cell layers. The following applies: cited from earlier work.
For another data set, the system named is epithelial cell layers. The settings on record: cited from earlier work.
The conditions of data set [4]: concentration of 625 µM; cited from earlier work.
The conditions of data set [5]: cited from earlier work.

Consider `CCCCCCCCCCCCOS(=O)(=O)[O-].[Na+]` [SDS, Sodium dodecylsulfate], for which the “Toxicity of SDS” value in data set [1] is recorded as “toxic”.

L-myr-ARRAR [LW-5]: the “Permeability of FD-4 (Papp) in the presence of L-R5 analogues” value in data set [2] (Figure 6A, peptides 50 µM, FD-4 0.25 mM, 180 min, mean n = 3) is recorded as “significantly lower than with L-R5”.

As to L-myr-ARRWR [L-R5], the “Epithelial cytotoxicity in vitro” value in the data set with epithelial cells is on record as “lack of epithelial cytotoxicity”. For the same molecule, in data set [3], the “Reversibility of TJ modulation by the peptide” value was “rapidly reversible”. Besides, the “Size of molecules transported paracellularly with L-R5” value in data set [3] (nasal epithelial cell layers in vitro, previously shown) is listed as “up to 4 kDa”. Further, the “Molecular weight limit of opening of TJs caused by L-R5” value in data set [2] (L-R5 50 µM, from sodium fluorescein, FD-4 and FD-150 permeability) worked out at 150 kDa. In addition, the “Permeability of sodium fluorescein in the presence of L-R5” value in data set [2] (Figure 5, L-R5 50 µM, 180 min, mean n = 3) was “higher permeability compared to FD-4”. Further, the “Passage of the peptide across epithelial cell layers” value in the data set with epithelial cell layers is “not to cross epithelial cell layers”.

`CC(C)(C)[C@]1(O)CC2OC(=O)CC23C(=O)OC2OC(=O)[C@H](O)C231` (stereo partly shown) [bilobalide, Bilobalide]: in data set [4], the Cytotoxicity of bilobalide result was “no cytotoxicity”.

As to `CCCCCCCCCC(=O)[O-].[Na+]` [C10, sodium caprate], in data set [5], the “Toxicity of C10” value is given as “no toxicity was demonstrated”.
